In brackets after ≈: the same amount, converted by molar mass.
Key:
[1] = test system: Mycobacterium tuberculosis; experiment: Antimycobacterial activity against Mycobacterium tuberculosis H37Rv assessed as inhibition of bacterial growth after 5 days by Microplate Alamar Blue Assay; type: functional; conditions: 120 h
Vero = experiment: Cytotoxicity against African green monkey Vero cells assessed as inhibition of cell proliferation by MTT assay; type: cell-based; conditions: Chlorocebus sabaeus
Procedure, shortened: (§1)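 MTT read-out; IC50 taken as the concentration giving a 50% drop in optical density of treated cells relative to untreated cells.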

A549 = experiment: Cytotoxicity against human A549 assessed as inhibition of cell proliferation by MTT assay; type: cell-based; procedure, shortened: as §1

Row | Structure (SMILES) | MIC [1] [mg/L] | IC50 (Vero) [µM] | IC50 (A549) [µM]
1 | Cc1ccccc1OCCCOc1ccc(-n2cccc2)cc1 | 25 (≈ 81.3 µM) | – | –
2 | Cc1ccc(OCCOc2ccc(-n3cccc3)cc2)cc1 | 25 (≈ 85.2 µM) | – | –
3 | c1ccn(-c2ccc(OCCOc3ccc(-n4cccc4)cc3)cc2)c1 | 6.25 (≈ 18.1 µM) | – | –
4 | CCOc1cc(C=O)ccc1OCCCOc1ccc(-n2cccc2)cc1 | 3.12 (≈ 8.55 µM) | 215 | 223
5 | O=[N+]([O-])c1ccc(OCCCOc2ccc(-n3cccc3)cc2)cc1 | 100 (≈ 296 µM) | – | –
6 | c1ccc2c(OCCCOc3ccc(-n4cccc4)cc3)cccc2c1 | 1.6 (≈ 4.66 µM) | 240 | 243
7 | Oc1ccccc1OCCCOc1ccc(-n2cccc2)cc1 | 12.5 (≈ 40.4 µM) | – | –
8 | c1ccc2cc(OCCOc3ccc(-n4cccc4)cc3)ccc2c1 | 3.12 (≈ 9.49 µM) | 231 | 233
9 | Cc1ccc(OCCOc2ccc(-n3cccc3)cc2)c(C)c1 | 12.5 (≈ 40.7 µM) | – | –
10 | Oc1ccc(OCCOc2ccc(-n3cccc3)cc2)cc1 | 12.5 (≈ 42.3 µM) | – | –
11 | c1ccc(OCCCOc2ccc(-n3cccc3)cc2)cc1 | 50 (≈ 170 µM) | – | –
12 | c1ccn(-c2ccc(OCCCOc3ccc(-n4cccc4)cc3)cc2)c1 | 6.25 (≈ 17.4 µM) | – | –
13 | O=Cc1ccc(OCCOc2ccc(-n3cccc3)cc2)cc1 | 12.5 (≈ 40.7 µM) | – | –
14 | Oc1cc(O)cc(OCCOc2ccc(-n3cccc3)cc2)c1 | 3.12 (≈ 10 µM) | 231 | 237
15 | O=[N+]([O-])c1ccc(OCCOc2ccc(-n3cccc3)cc2)cc1 | 50 (≈ 154 µM) | – | –
16 | Oc1ccccc1OCCOc1ccc(-n2cccc2)cc1 | 12.5 (≈ 42.3 µM) | – | –
17 | Cc1ccc(OCCCOc2ccc(-n3cccc3)cc2)cc1 | 12.5 (≈ 40.7 µM) | – | –
18 | c1ccc2cc(OCCCOc3ccc(-n4cccc4)cc3)ccc2c1 | 3.12 (≈ 9.1 µM) | 238 | 235
19 | Cc1ccc(OCCCOc2ccc(-n3cccc3)cc2)c(C)c1 | 25 (≈ 77.8 µM) | – | –
20 | COc1cc(C=O)ccc1OCCCOc1ccc(-n2cccc2)cc1 | 3.12 (≈ 8.89 µM) | 212 | 210
21 | Fc1ccc(OCCCOc2ccc(-n3cccc3)cc2)cc1 | 6.25 (≈ 20.1 µM) | – | –
22 | COc1cc(C=O)ccc1OCCOc1ccc(-n2cccc2)cc1 | 6.25 (≈ 18.5 µM) | – | –
23 | CCOc1cc(C=O)ccc1OCCOc1ccc(-n2cccc2)cc1 | 3.12 (≈ 8.89 µM) | 211 | 217

Row | Structure (SMILES) | MIC [1] [mg/L] | IC50 (Vero) [µM] | IC50 (A549) [µM]
24 | Nc1cccc(OCCCOc2ccc(-n3cccc3)cc2)c1 | 100 (≈ 324 µM) | – | –
25 | O=Cc1ccc(OCCCOc2ccc(-n3cccc3)cc2)cc1 | 12.5 (≈ 38.9 µM) | – | –
26 | Clc1cccc(OCCCOc2ccc(-n3cccc3)cc2)c1 | 50 (≈ 153 µM) | – | –
27 | Brc1cccc(OCCCOc2ccc(-n3cccc3)cc2)c1 | 25 (≈ 67.2 µM) | – | –
28 | Cc1cc(C)cc(OCCOc2ccc(-n3cccc3)cc2)c1 | 50 (≈ 163 µM) | – | –
29 | NNC(=O)c1ccncc1 [ISONIAZID] | 0.25 (≈ 1.82 µM) | > 450 | > 450
30 | Cc1ccc(C)c(OCCOc2ccc(-n3cccc3)cc2)c1 | 25 (≈ 81.3 µM) | – | –
31 | Brc1ccc(OCCCOc2ccc(-n3cccc3)cc2)cc1 | 6.25 (≈ 16.8 µM) | – | –
32 | Oc1cc(O)cc(OCCCOc2ccc(-n3cccc3)cc2)c1 | 3.12 (≈ 9.6 µM) | 220 | 227
33 | Oc1cccc(OCCOc2ccc(-n3cccc3)cc2)c1 | 6.25 (≈ 21.2 µM) | – | –
34 | Cc1ccc(C)c(OCCCOc2ccc(-n3cccc3)cc2)c1 | 25 (≈ 77.8 µM) | – | –
35 | Nc1ccc(OCCOc2ccc(-n3cccc3)cc2)cc1 | 100 (≈ 340 µM) | – | –
36 | Oc1cccc(OCCCOc2ccc(-n3cccc3)cc2)c1 | 12.5 (≈ 40.4 µM) | – | –
37 | Nc1cccc(OCCOc2ccc(-n3cccc3)cc2)c1 | 100 (≈ 340 µM) | – | –
38 | Oc1cc(OCCOc2ccc(-n3cccc3)cc2)ccc1Cl | 6.25 (≈ 19 µM) | – | –
39 | O=[N+]([O-])c1ccc(OCCCOc2ccc(-n3cccc3)cc2)c([N+](=O)[O-])c1 | 100 (≈ 261 µM) | – | –
40 | Nc1ccccc1OCCOc1ccc(-n2cccc2)cc1 | 100 (≈ 340 µM) | – | –
41 | Brc1ccc(OCCOc2ccc(-n3cccc3)cc2)cc1 | 12.5 (≈ 34.9 µM) | – | –
42 | Nc1ccc(OCCCOc2ccc(-n3cccc3)cc2)cc1 | 50 (≈ 162 µM) | – | –
43 | Nc1ccccc1OCCCOc1ccc(-n2cccc2)cc1 | 100 (≈ 324 µM) | – | –
44 | N#Cc1ccc(OCCCOc2ccc(-n3cccc3)cc2)cc1 | 6.25 (≈ 19.6 µM) | – | –
45 | Clc1cccc(OCCOc2ccc(-n3cccc3)cc2)c1 | 25 (≈ 79.7 µM) | – | –
46 | Fc1ccc(OCCOc2ccc(-n3cccc3)cc2)cc1 | 6.25 (≈ 21 µM) | – | –

Row | Structure (SMILES) | MIC [1] [mg/L] | IC50 (Vero) [µM] | IC50 (A549) [µM]
47 | Clc1ccccc1OCCOc1ccc(-n2cccc2)cc1 | 25 (≈ 79.7 µM) | – | –
48 | Cc1ccc(C)n1-c1ccc(OCCOc2ccc(-n3cccc3)cc2)cc1 | 6.25 (≈ 16.8 µM) | – | –
49 | Clc1ccc(OCCOc2ccc(-n3cccc3)cc2)cc1 | 12.5 (≈ 39.8 µM) | – | –
50 | N#Cc1ccc(OCCOc2ccc(-n3cccc3)cc2)cc1 | 6.25 (≈ 20.5 µM) | – | –
51 | Oc1cc(OCCCOc2ccc(-n3cccc3)cc2)ccc1Cl | 6.25 (≈ 18.2 µM) | – | –
52 | Brc1cccc(OCCOc2ccc(-n3cccc3)cc2)c1 | 25 (≈ 69.8 µM) | – | –
53 | O=[N+]([O-])c1ccc(OCCOc2ccc(-n3cccc3)cc2)c([N+](=O)[O-])c1 | 100 (≈ 271 µM) | – | –
54 | Cc1cccc(OCCOc2ccc(-n3cccc3)cc2)c1 | 25 (≈ 85.2 µM) | – | –
55 | Brc1ccccc1OCCOc1ccc(-n2cccc2)cc1 | 25 (≈ 69.8 µM) | – | –
56 | c1ccc2c(OCCOc3ccc(-n4cccc4)cc3)cccc2c1 | 3.12 (≈ 9.49 µM) | 220 | 215
57 | c1ccc(OCCOc2ccc(-n3cccc3)cc2)cc1 | 50 (≈ 179 µM) | – | –
58 | Brc1ccccc1OCCCOc1ccc(-n2cccc2)cc1 | 25 (≈ 67.2 µM) | – | –
59 | Ic1ccc(OCCCOc2ccc(-n3cccc3)cc2)cc1 | 12.5 (≈ 29.8 µM) | – | –
60 | Cc1cc(C)cc(OCCCOc2ccc(-n3cccc3)cc2)c1 | 25 (≈ 77.8 µM) | – | –
61 | Clc1ccccc1OCCCOc1ccc(-n2cccc2)cc1 | 25 (≈ 76.3 µM) | – | –
62 | Cc1cccc(OCCCOc2ccc(-n3cccc3)cc2)c1 | 25 (≈ 81.3 µM) | – | –
63 | Cc1ccccc1OCCOc1ccc(-n2cccc2)cc1 | 25 (≈ 85.2 µM) | – | –
64 | Ic1ccc(OCCOc2ccc(-n3cccc3)cc2)cc1 | 12.5 (≈ 30.8 µM) | – | –
65 | Oc1cc(Cl)ccc1Oc1ccc(Cl)cc1Cl [TRICLOSAN] | 10 (≈ 34.5 µM) | – | –
66 | Oc1ccc(OCCCOc2ccc(-n3cccc3)cc2)cc1 | 12.5 (≈ 40.4 µM) | – | –
67 | Clc1ccc(OCCCOc2ccc(-n3cccc3)cc2)cc1 | 6.25 (≈ 19.1 µM) | – | –
68 | Cc1ccc(C)n1-c1ccc(OCCCOc2ccc(-n3cccc3)cc2)cc1 | 3.12 (≈ 8.09 µM) | 235 | 237

Source: ChEMBL document CHEMBL3576786, “Discovery of target based novel pyrrolyl phenoxy derivatives as antimycobacterial agents: an in silico approach” (Eur J Med Chem, 2015)
